# Most compounds without a hit are left out; they make up all but 2.3% or so of the library.
# HIF activator – HIF pathway transcriptional activators, primary screen, cell-based, U2OS HRE-luciferase, luminescence | 300,000 tested, 0.32% active | U2OS HRE-luciferase reporter; normalized: DMSO 0%, desferrioxamine 100% | activation, % at 7.5 µM (by protocol);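 active = mean activation of at least 10% of the iron chelator positive control signal, with at least half of replicates also reaching 10%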
# A1 inh – caspase 3/7 activation in MEF A1-2A-BIM cells, primary screen, A1 inhibitor project, cell-based, luminescence, HTS. Caspase-Glo 3/7 luminescence, 3 h; percent of clofoctol response, vehicle zero. caspase activation, % (test concentration not listed). 330,000 tested, 0.066% active. AID 2462, 2010;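 active = over half of replicate activation scores above 10%, or exactly half above 10 with the replicate mean above 10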
# Beta apoptosis – inhibitors of cytokine-induced beta cell apoptosis, primary screen, luminescence; INS-1E cytokine-induced death, ATP luminescence, 48 h; percent of positive-control rescue, neutral wells zero; 300,000 tested, 0.8% active; protection from apoptosis, % (no concentration beside the values);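 active = Every replicate reaches about 75%, or at least half do and their mean reaches it too, limit read from the data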;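 also: 0% = cytokine-treated negative control wells and 100% = positive control rescue; higher means more ATP so stronger rescue from cytokine killing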
# T cruzi repl – inhibitors of intracellular T. cruzi growth, primary screen, luminescence, NIH3T3 host cells; inhibition, % (concentration not given with the values); AID 1885, 2009; 300,000 tested, 1.4% active; T. cruzi beta-gal in NIH3T3, 90 h;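 active = mean inhibition across valid replicates above about 55%, limit read from the data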;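 also: signal also drops with host cell toxicity which is not excluded here; 0% = plate median of DMSO wells and 100% = zero luminescence signal; higher percent means less beta-gal luminescence so fewer parasites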
#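 compound dosing = single 50 nL compound addition per well in DMSO | material = NIH/3T3 host cells with β-galactosidase reporter T. cruzi | input = 5,000 host fibroblasts per well | timing = ≥90 h infection period, 3 h prior cell attachment | read-out basis = percent inhibition of parasite-derived β-gal signal | detection = GalScreen β-gal luminescence, detergent lysis, 60 min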
# KLF5 inhibitor – KLF5 expression inhibitors, primary screen, DLD-1 cells, luminescence; DLD-1 KLF5 promoter-luciferase reporter; inhibition, % at 5 µM; 290,000 tested, 0.23% active; AID 1700, 2009;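 active = inhibition above a per-plate limit of that plate's mean compound inhibition plus 3 SD, cut at about 60% in these data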;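 also: 0% = DMSO wells and 100% = LY294002 at 200 µM; higher means less KLF5 promoter-driven luciferase light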
# The depositor's hits bear a star; ? = inconclusive; . = not tested or not shown; ! = a repeat was not active.
SMILES,HIF activator,A1 inh,Beta apoptosis,T cruzi repl,KLF5 inhibitor
COC(=O)c1ccccc1NC1=C/C(=N\S(=O)(=O)c2ccc(C(=O)O)cc2)c2ccccc2C1=O,-2.4,0.7,109.7*,32.9,-6.2
O=C(Nc1ccc(N2CCN(C(=O)c3ccc(Cl)cc3)CC2)cc1)c1cccnc1,-0.1,0.2,104.0*,-11.0,3.9
CC(OC(=O)CCCC(=O)Nc1ccccc1)C(=O)c1ccccc1 (stereo unspecified),-0.5,-0.2,-7.3,-14.5,6.5
O=C(C1=C[C@H](c2ccc(Br)cc2)C[C@H](OCCCCO)O1)N1CCN(Cc2ccccc2)CC1,0.1,2.0,-0.6,55.7*,6.7
CCCCN(CC)CCNC(=S)Nc1ccc2nc(N3CCN(C)CC3)cc(C)c2c1,-13.4,-0.6,-0.1,63.9*,-15.6
CCCC(C)C(=O)Nc1ncc(S(=O)(=O)c2ccc([N+](=O)[O-])cc2)s1 (stereo unspecified),0.0,-0.8,.,63.2*,-9.2
Cc1ccc(S(=O)(=O)/N=C2\C=C(Nc3cccc(C(=O)O)c3)C(=O)c3ccccc32)c(C)c1,1.5,-0.6,95.3*,-9.5,-7.6
COc1ccc(C(=O)/C=C/C(=O)N(CC(=O)NC2CCCCC2)CC2CCCO2)c(O)c1 (stereo unspecified),15.6*,-2.7,48.7,49.6,-2.3
O=C(Nc1ccc(N2CCCC2)c(Cl)c1)c1ccc2c(c1)OCCO2,1.7,-3.4,61.4,58.9*,-61.5
CCCN1CCN(CCCNC(=O)c2ccc(CS(=O)c3ccc(OC)cc3)o2)CC1 (stereo unspecified),0.2,0.0,2.9,1.1,-5.8
CCC(CC)c1nnc(NC(=O)c2cc([N+](=O)[O-])ccc2N2CCOCC2)s1,.,0.7,3.0,.,.
Fc1ccc(NC(=S)Nc2nccs2)cc1,3.3,-3.3,43.3,65.6*,-96.1
COc1ccc(OC)c(C2C(C(C)=O)=C(O)C(=O)N2Cc2cccnc2)c1 (stereo unspecified),0.1,5.2*,-3.0,-11.4,-7.0
COc1ccc2c(c1)C(=O)CC(c1ccc(OC)c(OC)c1)O2 (stereo unspecified),-0.2,0.3,.,14.4,-8.1
C[C@H](CO)N1C[C@H](C)[C@@H](CN(C)S(C)(=O)=O)Oc2c(NC(=O)c3ccncc3)cccc2C1=O,.,1.4,3.1,.,.
O=c1ccsn1Cc1ccccc1,0.2,0.7,8.5,67.2*,-42.2
Cc1cc(C)n(-c2nc(Nc3ccccc3C(F)(F)F)nc(-n3nc(C)cc3C)n2)n1,0.4,1.4,82.1*,?,11.2
CCOc1ccccc1NC(=O)COC(=O)CCOc1cc(C)ccc1C,-0.6,-0.4,-8.7,-3.6,.
Oc1c(C(c2ccc(Cl)cc2)N2CCCC2)cc(Cl)c2cccnc12 (stereo unspecified),2.9,2.0,16.5,70.3*,50.6
CCOC(=O)N1CCN(c2ccc(F)cc2[N+](=O)[O-])CC1,0.4,0.5,-2.1,3.2,-1.2
CN(C)CCN(C(=O)c1ccc(S(=O)(=O)N(C)c2ccccc2)cc1)c1nc2cc3c(cc2s1)OCCO3,2.4,0.6,-11.6,?,-13.4
Cc1ccccc1OCC(=O)Nc1cc(S(=O)(=O)N2CCCCC2)ccc1N1CCN(C)CC1,0.1,0.1,4.3,57.9*,-2.2
C[C@@H]1CCCCCCCCC(=O)OCCN(C(=O)OC(C)(C)C)[C@H](C)CCCCCCCCC(=O)OCCN(C(=O)OC(C)(C)C)[C@H](C)CCCCCCCCC(=O)OCCN1C(=O)OC(C)(C)C,.,-0.4,-14.0,.,.
CCN(C(=O)COC(=O)/C=C/c1cccc([N+](=O)[O-])c1)c1c(N)n(Cc2ccccc2)c(=O)[nH]c1=O,.,1.1,1.5,.,.
COc1ccc(CC(=O)NNC2=Nc3cccc4cccc2c34)cc1OC,-0.2,1.6,-1.7,8.2,-4.3
SMILES,HIF activator,A1 inh,Beta apoptosis,T cruzi repl,KLF5 inhibitor
NC(=NCCCCCCN=C(N)/N=C(\N)Nc1ccc(Cl)cc1)/N=C(\N)Nc1ccc(Cl)cc1,-0.1,4.1,119.7*,55.8*!,-12.2
CCN1CCN(C(=O)C2CCC(=O)N(CCCN3CCCC3=O)C2)CC1 (stereo unspecified),-0.4,0.4,-8.1,-6.5,-14.7
O=C(Nc1ccc(-c2nnc3n2CCCCC3)cc1)c1cc2ccccc2o1,0.4,0.2,5.9,23.9,-35.5
COc1cc(SC)ccc1C(=O)Nc1cccc(C2OCCCO2)c1,0.4,2.6,-8.4,5.1,-74.6
Cc1cccc(NC(=O)CCCN=C2NS(=O)(=O)c3ccccc32)c1C,.,-0.3,-2.1,.,.
Cc1cc(C(=O)NC2CC(C)(C)Cc3c2cnn3-c2ccccc2)n(C)n1 (stereo unspecified),0.2,-0.6,2.1,-1.9,-19.2
COc1ccc(NC2=Nc3ccccc3N3C2=Nc2c(c(C)nn2-c2ccc(C)cc2)C3c2cccnc2)cc1 (stereo unspecified),-0.2,-1.1,8.8,2.9,-25.1
COc1ccccc1C(=O)NCCC(=O)N1CCN(C(C)=O)CC1,0.8,0.9,-4.4,-11.4,.
COc1cc(OC)cc(C(=O)NCC2CCCN(Cc3ccc(SC)cc3)C2)c1 (stereo unspecified),2.3,-0.1,.,36.8,-5.0
N#Cc1cnn(-c2nc(SCc3ccccc3)nc3sc4c(c23)CCCC4)c1N,-0.5,-0.2,-4.0,59.6*,26.0
O=C(Nc1ccc(OCC(F)(F)C(F)F)c(C(F)(F)F)c1)c1ccccc1,2.5,-0.2,1.5,16.3,-48.0
C=CCN(CC=C)Cc1c(O)ccc2c(=O)c(-c3ccccc3)coc12,0.3,-0.1,2.7,15.9,-18.1
c1cnc(N2CCN(Cc3c[nH]c4ccccc34)CC2)nc1,0.2,1.4,105.8*,49.9,-3.1
CCOc1cc(/C=C\[N+](=O)[O-])ccc1OCC(=O)Nc1ccccc1C,-4.0,30.9*,80.0*,36.6,2.9
CC(=O)c1cccc(NS(=O)(=O)c2ccc(N/C=C/C(=O)c3ccc(F)cc3)cc2)c1,-0.7,0.0,111.8*,-18.1,-16.2
O=c1c(Cl)c(N2CCN(c3ccc(F)cc3)CC2)cnn1C12CC3CC(CC(C3)C1)C2,0.2,0.6,4.4,63.1*,9.6
CCCCCCC1CCC(c2nc(-c3ccncc3)no2)CC1 (stereo unspecified),34.8*,0.1,7.7,9.6,-44.2
CCCCc1ccc(NC(=S)NCc2cccc(OC)c2)cc1,-0.6,1.4,0.0,56.3*,-3.3
Fc1ccc(Nc2nc(NCc3ccco3)c3ccccc3n2)cc1,2.2,-1.3,43.9,57.0*,-133.1
CCOc1ccc(Cn2ccnc2)cc1[N+](=O)[O-],-0.5,1.1,-10.1,16.9,-1.7
Cc1ccc2c(c1)nnn2C1CCN(S(=O)(=O)c2ccc(C(=O)N3C(C)CCCC3C)cc2)CC1 (stereo unspecified),-0.4,0.7,106.1*,41.4,-7.7
COc1cccc2cc(C(=O)NCCc3ccccc3)oc12,2.2,-0.8,4.7,0.7,-89.1
CCOC(=O)c1c(C)[n+](-c2ccc(C)cc2)c(CC)c2cc(OC)c(OC)cc12,0.0,1.3,32.5,55.1*,-1.2

# Assay outcomes (PubChem)
